Bounds are passed on as bounds.

Assay type in all cases: functional
The test system of experiment [1] is HT-29. The experiment can be described thus: Cytotoxicity against human HT-29 cells at 100 uM after 2 days by sulforhodamine B assay. Particulars: HT-29, 48 h. The method, boiled down: (§1)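 Five human cancer lines (HT-29, DU-145, A-549, SK-MEL-2, SK-OV-3) seeded at 3–7 × 10³ cells/well; compounds at 100 µM added in duplicate; 37 °C, 5% CO₂, two days. Fixed with formalin, SRB stained, washed with 1% acetic acid, dye solubilized in 10 mM unbuffered Tris base; OD at 520 nm. Read-out is % inhibition.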

The subject of experiment [2] is HT-29. The experiment can be described thus: Growth inhibition of human HT-29 cells after 2 days by MTT assay. The conditions noted are these: HT-29, 48 h. The method, boiled down:
(§2)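 HT-29 and DU-145 cells seeded at 5 × 10⁴ cells/mL; serial concentrations added in duplicate; 37 °C, 5% CO₂, two days. MTT dye (Cell Titer96) for up to 4 h at 37 °C, then solubilization/stop mix overnight at room temperature; OD at 570 nm. GI₅₀ = concentration giving 50% growth inhibition; mean ± SEM of three or more experiments; doxorubicin as internal standard.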

Experiment [3] concerns DU-145. Kind of experiment: Cytotoxicity against human DU145 cells at 100 uM after 2 days by sulforhodamine B assay. Particulars: DU-145, 48 h. The method, boiled down: as §1
For experiment [4], the system named is DU-145. The experiment can be described thus: Growth inhibition of human DU145 cells after 2 days by MTT assay. The conditions noted are these: DU-145, 48 h. The method, boiled down: as §2
Experiment [5] deals with SK-MEL-2. The experiment can be described thus: Cytotoxicity against human SK-MEL-2 cells at 100 uM after 2 days by sulforhodamine B assay. Particulars: SK-MEL-2, 48 h. The method, boiled down:
as §1

Experiment [6] relates to A549. The experiment can be described thus: Cytotoxicity against human A549 cells at 100 uM after 2 days by sulforhodamine B assay. The conditions noted are these: A549, 48 h. The procedure, abridged: as §1
Experiment [7] has as its system SK-OV-3. The experiment can be described thus: Cytotoxicity against human SKOV3 cells at 100 uM after 2 days by sulforhodamine B assay. Particulars: SK-OV-3, 48 h. The method, boiled down:
as §1

On to `O=C(Nn1c(CCC2CCCC2)nc2c(-c3ccc(Cl)cc3)n[nH]c2c1=O)c1ccccc1`, for which the inhibition at 100 µM in experiment [1] was 87.3%; in experiment [3], 89.6%. Moreover, the GI50 in experiment [2] was determined as 1.8 µM; in experiment [4] it was 10.2 µM.

In the case of `O=C(Nn1c(-c2cccc([N+](=O)[O-])c2)nc2c(-c3cccs3)n[nH]c2c1=O)c1cccnc1`, the inhibition at 100 µM turned out to be 3.26% in experiment [5], 3.9% in experiment [1], 32.8% in experiment [3] and 10.2% in experiment [6].

For `COc1cccc(-c2nc3c(-c4cccc(Cl)c4)n[nH]c3c(=O)n2NC(=O)c2ccccc2)c1`, the inhibition at 100 µM in experiment [5] amounted to 81.9%; in experiment [1], 91%; in experiment [3], 93.5%.

In the case of `COc1cccc(-c2nc3c(-c4ccco4)n[nH]c3c(=O)n2NC(=O)c2cccnc2)c1`, the inhibition at 100 µM in experiment [5] amounted to 34.1%; in experiment [1] it was 12.8%; in experiment [3], 30.1%; in experiment [7] it was 25%; in experiment [6], 14.9%.

For the molecule `O=C(Nn1c(-c2cccc([N+](=O)[O-])c2)nc2c(-c3ccc(F)cc3)n[nH]c2c1=O)c1cccnc1`, the inhibition at 100 µM in experiment [5] was 24.5%; in experiment [1], 24.7%; in experiment [3] it was 24.9%; in experiment [7], 19.3%; in experiment [6] it was 28.8%.

Take `CCCc1n[nH]c2c(=O)n(NC(=O)c3ccncc3)c(-c3cccc(OC)c3)nc12`: the inhibition at 100 µM in experiment [5] was determined as 11.4%; in experiment [1], 0.07%; in experiment [3], 4.04%; in experiment [7], 4.04%; in experiment [6], 11.2%.

`O=C(Nn1c(-c2cccc([N+](=O)[O-])c2)nc2c(-c3ccco3)n[nH]c2c1=O)c1cccnc1`: the inhibition at 100 µM in experiment [5] was 19.2%; in experiment [1], 11.7%; in experiment [3] it was 1.66%; in experiment [7] it was -0.61%; in experiment [6], 1.51%.

With `CC(C)(C)c1ccc(C(=O)Nn2c(CCC3CCCC3)nc3c(-c4ccc(Cl)cc4)n[nH]c3c2=O)cc1`, the inhibition at 100 µM in experiment [1] came out at 76.8%; in experiment [3], 64.2%. Moreover, the GI50 in experiment [2] is 20.6 µM; in experiment [4], 21.5 µM.

`CCCc1nc2c(-c3ccc(Cl)cc3)n[nH]c2c(=O)n1NC(=O)c1ccccc1`: the inhibition at 100 µM in experiment [1] came to 91.1%; in experiment [3] it was 89.4%. For the same molecule, the results for the GI50 in experiment [2] and in experiment [4] were 9.26 µM and 29.2 µM, respectively.

`CCCc1n[nH]c2c(=O)n(NC(=O)c3ccccc3)c(-c3cccc(OC)c3)nc12`: the inhibition at 100 µM in experiment [5] was found to be 16.7%; in experiment [1], 6.27%; in experiment [3], 23.6%; in experiment [7] it was 9.96%; in experiment [6], 20.7%.

For `O=C(Nn1c(-c2cccc([N+](=O)[O-])c2)nc2c(-c3ccco3)n[nH]c2c1=O)c1ccccc1`, the inhibition at 100 µM worked out at 23% in experiment [5]; 21.2% in experiment [1]; 16.1% in experiment [3]; 17.9% in experiment [7]; 18.7% in experiment [6].

`O=C(Nn1c(-c2cccc([N+](=O)[O-])c2)nc2c(CCc3ccccc3)n[nH]c2c1=O)c1ccccc1`: the inhibition at 100 µM amounted to 92% in experiment [5], 89.7% in experiment [1], 92.5% in experiment [3] and 73.9% in experiment [6].

For the molecule `CC(C)Cc1n[nH]c2c(=O)n(NC(=O)c3ccncc3)c(-c3cccc([N+](=O)[O-])c3)nc12`, the inhibition at 100 µM in experiment [5] was found to be 38.7%; in experiment [3], 55.3%; in experiment [7] it was 35.8%.

With `O=C(Nn1c(-c2cccc([N+](=O)[O-])c2)nc2c(-c3cccc(Cl)c3)n[nH]c2c1=O)c1ccccc1`, the figures for the inhibition at 100 µM in experiment [5], in experiment [1] and in experiment [3] were 78.2%, 89.8% and 93.8%, respectively.

For `O=C(Nn1c(-c2cccc([N+](=O)[O-])c2)nc2c(CCc3ccccc3)n[nH]c2c1=O)c1cccnc1`, the inhibition at 100 µM in experiment [5] was found to be 28.5%; in experiment [1], 20.1%; in experiment [3], 22.5%; in experiment [7], 30.1%; in experiment [6] it was 19%.

For the molecule `COc1cccc2c1C(=O)c1c(O)c3c(c(O)c1C2=O)C[C@@](O)(C(=O)CO)C[C@@H]3O[C@H]1C[C@H](N)[C@H](O)[C@H](C)O1` [DOXORUBICIN], the inhibition at 100 µM amounted to 60.9% in experiment [1] and 62.8% in experiment [3]. The GI50 in experiment [2] turned out to be 0.85 µM; in experiment [4], 0.35 µM.

In the case of `COc1cccc(-c2nc3c(-c4ccc(Cl)cc4)n[nH]c3c(=O)n2NC(=O)c2ccncc2)c1`, the inhibition at 100 µM in experiment [5] came out at 39.6%; in experiment [1] it was 46%; in experiment [3], 54.4%; in experiment [7], 42.5%; in experiment [6] it was 46%.

`CC(C)(C)c1ccc(C(=O)Nn2c(CC3CCCCC3)nc3c(-c4ccc(Cl)cc4)n[nH]c3c2=O)cc1`: the figures for the inhibition at 100 µM in experiment [1] and in experiment [3] were 72.3% and 65.2%, respectively. The GI50 was 1.06 µM in experiment [2] and above 100 µM in experiment [4].

`CCCc1nc2c(-c3ccc(Cl)cc3)n[nH]c2c(=O)n1NC(=O)Cc1ccccc1`: the inhibition at 100 µM was 91.4% in experiment [1] and 89.7% in experiment [3]. Further, the values for the GI50 in experiment [2] and in experiment [4] were 15.2 µM and 16 µM, respectively.

Take `COc1cccc(-c2nc3c(-c4ccco4)n[nH]c3c(=O)n2NC(=O)c2ccccc2)c1`: the inhibition at 100 µM in experiment [5] turned out to be 43.2%; in experiment [1], 49.8%; in experiment [3] it was 50.5%; in experiment [7], 35.2%; in experiment [6] it was 53.8%.

On to `CCCc1n[nH]c2c(=O)n(NC(=O)c3ccccc3)c(-c3cccc([N+](=O)[O-])c3)nc12`, for which the inhibition at 100 µM worked out at 22.9% in experiment [5]; 18.7% in experiment [1]; 27.8% in experiment [3]; 28.8% in experiment [7]; 33.2% in experiment [6].

As to `COc1cccc(-c2nc3c(-c4ccc(C5CCNCC5)cc4)n[nH]c3c(=O)n2NC(=O)c2ccncc2)c1`, the inhibition at 100 µM in experiment [5] is 23.4%; in experiment [1] it was 28.1%; in experiment [3] it was 37%; in experiment [7], 18.2%; in experiment [6], 32.4%.

With `O=C(Nn1c(-c2cccc([N+](=O)[O-])c2)nc2c(-c3ccc(Cl)cc3)n[nH]c2c1=O)c1cccnc1`, the inhibition at 100 µM in experiment [5] turned out to be 16.3%; in experiment [1], 15.1%; in experiment [3], 31%; in experiment [7], 30.2%; in experiment [6], 19.7%.

In the case of `CCCc1n[nH]c2c(=O)n(NC(=O)c3ccncc3)c(-c3cccc([N+](=O)[O-])c3)nc12`, the inhibition at 100 µM is 14.2% in experiment [5]; -0.83% in experiment [1]; 15.1% in experiment [3]; 15.1% in experiment [7]; 9.95% in experiment [6].

As to `O=C(Nn1c(-c2cccc([N+](=O)[O-])c2)nc2c(-c3ccc(F)cc3)n[nH]c2c1=O)c1ccccc1`, the inhibition at 100 µM in experiment [5] stood at 88.5%; in experiment [1], 92%; in experiment [3] it was 90.8%; in experiment [7] it was 77.7%; in experiment [6], 80.7%.

Values taken from ChEMBL document CHEMBL1154962, “Novel 6-N-arylcarboxamidopyrazolo[4,3-d]pyrimidin-7-one derivatives as potential anti-cancer agents” (2010).
